Source: ChEMBL document CHEMBL4257459, “Synergistic antifungal effect of cyclized chalcone derivatives and fluconazole against Candida albicans” (2017)
Converted amounts (≈) assume the structure as drawn.

Columns and labels:
[1] = system: Candida albicans; assay: Antifungal activity against Candida albicans ATCC 90028 in presence of fluconazole by CLSI protocol based broth microdilution method; type: functional
[2] = system: Candida albicans; assay: Antifungal activity against fluconazole resistant Candida albicans 167-2 by CLSI protocol based broth microdilution method; type: functional
Method in brief: (§1)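 Broth microdilution per CLSI M27-A3 against clinical C. albicans isolates. Strains sub-cultured at least twice on Tryptone Soya Agar, 37 °C, 48 h. Compounds dissolved in DMSO at 2000 μg mL–1 stock. Fluconazole positive control, plus culture, media and vehicle controls. Run in duplicate; MIC in μg mL–1.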

[3] = system: Candida albicans; assay: Inhibition of ABC efflux pumps in fluconazole susceptible Candida albicans 004B1 assessed as reduction in energy-dependent rhodamine 6G efflux in presence of 0.1 M glucose after 25 mins by fluorescence assay relative to control
Method in brief: (§2)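 Cells grown in TSB at 37 °C for 8 h, washed, resuspended in glucose-free PBS at 1 × 10^8 cells. De-energized 45 min with 5 mM deoxyglucose plus 5 mM dinitrophenol. […] Washed, sampled 5–25 min, then 0.1 M glucose added. Absorbance 527 nm, R6G from standard curve.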

[4] = system: Candida albicans; assay: Inhibition of ABC efflux pumps in fluconazole susceptible Candida albicans 0079gr assessed as reduction in energy-dependent rhodamine 6G efflux in presence of 0.1 M glucose after 25 mins by fluorescence assay relative to control; method in brief: as §2
[5] = system: Candida albicans; assay: Antifungal activity against fluconazole susceptible Candida albicans 0072gr in presence of fluconazole by CLSI protocol based broth microdilution method; type: functional
[6] = system: Candida albicans; assay: Antifungal activity against fluconazole susceptible Candida albicans 002B1 in presence of fluconazole by CLSI protocol based broth microdilution method; type: functional
[7] = system: Candida albicans; assay: Inhibition of ABC efflux pumps in fluconazole resistant Candida albicans 167-1 assessed as reduction in energy-dependent rhodamine 6G efflux in presence of 0.1 M glucose after 25 mins […] relative to control
[8] = system: Candida albicans; assay: Inhibition of ABC efflux pumps in fluconazole susceptible Candida albicans 0072gr assessed as reduction in energy-dependent rhodamine 6G efflux in presence of 0.1 M glucose after 25 mins […] relative to control
[9] = system: Candida albicans; assay: Inhibition of ABC efflux pumps in fluconazole susceptible Candida albicans 002B1 assessed as reduction in energy-dependent rhodamine 6G efflux in presence of 0.1 M glucose after 25 mins […] relative to control
[10] = system: Candida albicans; assay: Antifungal activity against fluconazole susceptible Candida albicans 004gr in presence of fluconazole by CLSI protocol based broth microdilution method; type: functional
[11] = system: Candida albicans; assay: Inhibition of ABC efflux pumps in fluconazole susceptible Candida albicans 004gr assessed as reduction in energy-dependent rhodamine 6G efflux in presence of 0.1 M glucose after 25 mins by fluorescence assay relative to control; method in brief: as §2
[12] = system: Candida albicans; assay: Antifungal activity against fluconazole resistant Candida albicans A171 in presence of fluconazole by CLSI protocol based broth microdilution method; type: functional
Method in brief: (§3)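 Checkerboard-style combination with fluconazole at a 1 : 1 ratio, over concentrations 2–4 fold below each agent's MIC alone, by CLSI broth microdilution. Fractional inhibitory concentration index calculated and interpreted as synergy (<0.5), additive (0.5–1), indifferent or antagonistic.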

[13] = system: Candida albicans; assay: Inhibition of ergosterol biosynthesis in fluconazole resistant Candida albicans A171 at 0.5 to 1 times MIC relative to control; type: functional
Method in brief: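 Total sterols quantified by alcoholic KOH extraction in cells grown in 50 ml TSB with compounds at MIC and ½ MIC; untreated and 8 μg mL–1 fluconazole controls. Spectral scan; ergosterol content from A281.5 and A230 absorbances, dilution factor and pellet weight, correcting for 24(28) DHE.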

[14] = system: Candida albicans; assay: Inhibition of ergosterol biosynthesis in fluconazole susceptible Candida albicans ATCC 90028 at 0.5 to 1 times MIC relative to control; type: functional
Method in brief: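 ATCC90028 grown in 50 ml TSB with MIC and ½ MIC of compound; untreated and 8 μg mL–1 fluconazole controls. Sterols extracted by alcoholic KOH method and spectrophotometrically scanned; ergosterol % calculated from A281.5 and A230 (E values 290 and 518) with dilution factor, per pellet weight.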

[15] = system: Candida albicans; assay: Inhibition of ABC efflux pumps in fluconazole susceptible Candida albicans 003gr assessed as reduction in energy-dependent rhodamine 6G efflux in presence of 0.1 M glucose after 25 mins […] relative to control
[16] = system: Candida albicans; assay: Antifungal activity against fluconazole resistant Candida albicans 167-1 in presence of fluconazole by CLSI protocol based broth microdilution method; type: functional; method in brief: as §3
[17] = system: Candida albicans; assay: Antifungal activity against fluconazole susceptible Candida albicans 003gr in presence of fluconazole by CLSI protocol based broth microdilution method; type: functional
[18] = system: Candida albicans; assay: Inhibition of ABC efflux pumps in fluconazole resistant Candida albicans 167-2 assessed as reduction in energy-dependent rhodamine 6G efflux in presence of 0.1 M glucose after 25 mins […] relative to control
[19] = system: Candida albicans; assay: Antifungal activity against fluconazole susceptible Candida albicans 004gr by CLSI protocol based broth microdilution method; type: functional
Method in brief: (§4)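 Clinical isolates and control strain subcultured at least twice on TSA, 37 °C, 48 h. MICs by CLSI M27-A3 broth microdilution; compounds dissolved in DMSO to 2000 μg mL–1 stock. Fluconazole positive control, culture, media and DMSO vehicle controls in each run. Duplicate experiments; MIC in μg mL–1.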

[20] = system: Candida albicans; assay: Antifungal activity against fluconazole susceptible Candida albicans 0079gr in presence of fluconazole by CLSI protocol based broth microdilution method; type: functional
[21] = system: Candida albicans; assay: Antifungal activity against Candida albicans ATCC 90028 by CLSI protocol based broth microdilution method; type: functional; method in brief: as §4
[22] = system: Candida albicans; assay: Antifungal activity against fluconazole resistant Candida albicans 167-2 in presence of fluconazole by CLSI protocol based broth microdilution method; type: functional; method in brief: as §3
[23] = system: Candida albicans; assay: Antifungal activity against fluconazole susceptible Candida albicans 0079gr by CLSI protocol based broth microdilution method; type: functional; method in brief: as §4
[24] = system: Candida albicans; assay: Antifungal activity against fluconazole resistant Candida albicans 167-1 by CLSI protocol based broth microdilution method; type: functional; method in brief: as §1
[25] = system: Candida albicans; assay: Antifungal activity against fluconazole susceptible Candida albicans 0072gr by CLSI protocol based broth microdilution method; type: functional; method in brief: as §4
[26] = system: Candida albicans; assay: Antifungal activity against fluconazole susceptible Candida albicans 003gr by CLSI protocol based broth microdilution method; type: functional; method in brief: as §4
[27] = system: Candida albicans; assay: Antifungal activity against fluconazole resistant Candida albicans A171 by CLSI protocol based broth microdilution method; type: functional; method in brief: as §1
[28] = system: Candida albicans; assay: Inhibition of ABC efflux pumps in fluconazole resistant Candida albicans A171 assessed as reduction in energy-dependent rhodamine 6G efflux in presence of 0.1 M glucose after 25 mins by fluorescence assay relative to control; method in brief: as §2
[29] = system: Candida albicans; assay: Antifungal activity against fluconazole susceptible Candida albicans 002B1 by CLSI protocol based broth microdilution method; type: functional; method in brief: as §4
[30] = system: Candida albicans; assay: Antifungal activity against fluconazole susceptible Candida albicans 004B1 in presence of fluconazole by CLSI protocol based broth microdilution method; type: functional
[31] = system: Candida albicans; assay: Antifungal activity against fluconazole susceptible Candida albicans 004B1 by CLSI protocol based broth microdilution method; type: functional; method in brief: as §4

Structure (SMILES) | fractional inhibitory concentration index (FICI) [1] | MIC [2] [µg/mL] | inhibition [3] [%] | inhibition [4] [%] | fractional inhibitory concentration index (FICI) [5] | fractional inhibitory concentration index (FICI) [6] | inhibition [7] [%] | inhibition [8] [%] | inhibition [9] [%] | fractional inhibitory concentration index (FICI) [10] | inhibition [11] [%] | fractional inhibitory concentration index (FICI) [12] | inhibition (INH) [13] | inhibition (INH) [14] | inhibition [15] [%] | fractional inhibitory concentration index (FICI) [16] | fractional inhibitory concentration index (FICI) [17] | inhibition [18] [%] | MIC [19] [µg/mL] | fractional inhibitory concentration index (FICI) [20] | also measured
c1ccc(C2=NOC(c3ccccc3)C2)cc1 (configuration not stated) | 0.75 - 2 | 16 to 31 (≈ 71.7 to 139 µM) | < 20 | < 20 | 0.75 - 2 | 0.75 - 2 | < 20 | < 20 | < 20 | 0.75 - 2 | < 20 | 0.531 - 0.56 | 49 - 94% | 66 - 99% | < 20 | 0.531 - 0.56 | 0.75 - 2 | < 20 | 4 to 31 (≈ 17.9 to 139 µM) | 0.75 - 2 | MIC [21]: 4 to 31 µg/mL (≈ 17.9 to 139 µM); fractional inhibitory concentration index (FICI) [22]: 0.531 - 0.56; MIC [23]: 4 to 31 µg/mL (≈ 17.9 to 139 µM); MIC [24]: 16 to 31 µg/mL (≈ 71.7 to 139 µM); MIC [25]: 4 to 31 µg/mL (≈ 17.9 to 139 µM); MIC [26]: 4 to 31 µg/mL (≈ 17.9 to 139 µM); MIC [27]: 16 to 31 µg/mL (≈ 71.7 to 139 µM); inhibition [28]: < 20%; MIC [29]: 4 to 31 µg/mL (≈ 17.9 to 139 µM); fractional inhibitory concentration index (FICI) [30]: 0.75 - 2; MIC [31]: 4 to 31 µg/mL (≈ 17.9 to 139 µM)
O=C1NC(c2ccccc2)=CC(c2ccccc2)N1 (configuration not stated) | 0.31 - 1.5 | 8 to 16 (≈ 32 to 63.9 µM) | < 20 | < 20 | 0.31 - 1.5 | 0.31 - 1.5 | < 20 | < 20 | < 20 | 0.31 - 1.5 | < 20 | 0.129 - 0.27 | 49 - 94% | 66 - 99% | < 20 | 0.129 - 0.27 | 0.31 - 1.5 | < 20 | 1 to 8 (≈ 4 to 32 µM) | 0.31 - 1.5 | MIC [21]: 1 to 8 µg/mL (≈ 4 to 32 µM); fractional inhibitory concentration index (FICI) [22]: 0.129 - 0.27; MIC [23]: 1 to 8 µg/mL (≈ 4 to 32 µM); MIC [24]: 8 to 16 µg/mL (≈ 32 to 63.9 µM); MIC [25]: 1 to 8 µg/mL (≈ 4 to 32 µM); MIC [26]: 1 to 8 µg/mL (≈ 4 to 32 µM); MIC [27]: 8 to 16 µg/mL (≈ 32 to 63.9 µM); inhibition [28]: < 20%; MIC [29]: 1 to 8 µg/mL (≈ 4 to 32 µM); fractional inhibitory concentration index (FICI) [30]: 0.31 - 1.5; MIC [31]: 1 to 8 µg/mL (≈ 4 to 32 µM)
